Source: PubChem BioAssay (several laboratories)
OX1R antag-1: blocks the human orexin 1 receptor. O43613. inhibition, % at 5 µM. 0.43% of 330,000 active. CHO/OX1R cells, Fluo-8 calcium fluorescence, orexin A;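 active = inhibition above its plate's threshold, mean inhibition of all tested compounds on the plate plus 3 SD, cut at about 37% in these data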;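 note: 0% = orexin A challenge wells and 100% = SB-334867-A antagonist wells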
Target sequence (O43613 whole entry, looked up): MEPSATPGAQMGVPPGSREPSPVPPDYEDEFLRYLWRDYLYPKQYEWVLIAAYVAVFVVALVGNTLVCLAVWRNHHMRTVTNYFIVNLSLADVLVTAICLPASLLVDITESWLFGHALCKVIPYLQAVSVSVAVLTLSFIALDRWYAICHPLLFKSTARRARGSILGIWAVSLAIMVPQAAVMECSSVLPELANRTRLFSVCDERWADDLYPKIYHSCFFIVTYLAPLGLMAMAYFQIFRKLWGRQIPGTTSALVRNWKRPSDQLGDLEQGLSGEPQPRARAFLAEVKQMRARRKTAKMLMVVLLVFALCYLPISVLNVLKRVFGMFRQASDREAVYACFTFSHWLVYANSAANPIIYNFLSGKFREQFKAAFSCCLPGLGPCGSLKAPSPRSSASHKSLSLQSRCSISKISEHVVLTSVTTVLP
CHO parental Ca: counter-screen: ATP calcium response change in parental CHO cells; inhibition, % at 5.6 µM; 0.63% of 330,000 active; AID 463079; parental CHO-K1, ATP-induced calcium, Fluo-8 fluorescence;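 active = inhibition above that plate's mean sample inhibition plus 3 SD, cut at about 26% in these data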;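 note: 0% = ATP-challenged DMSO wells and 100% = DMSO wells without ATP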
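material = parental CHO cells | also added = ATP as calcium-mobilizing challenge | dosing = single point at 5.6 µM | detection = intracellular calcium via Fluo-8 no-wash fluorescent dye | read-out = % inhibition | benchmarks = low control ATP plus DMSO, high control DMSO only | repeats = one well per compound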
GPR7 antagonist: human neuropeptides B/W receptor 1 antagonism | GPR7-expressing cells, fluorescence antagonist assay | P48145 | AID 1861 | inhibition, % at 4.4 µM | 1.1% of 290,000 active; in the data active = inhibition above about 16%, passing the limit was not always enough;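 note: cells stimulated with the agonist NPW; 0% = agonist with vehicle and 100% = vehicle without agonist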
EP2 antag: EP2 receptor (human) inhibition; P43116; inhibition, % at 25 µM; C6 glioma cells expressing human EP2, cAMP TR-FRET; cells stimulated with saturating PGE2; 0.52% of 260,000 active; AID 1422;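 active = percent inhibition above 40 after rounding to a whole number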;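 note: rat C6 glioma host cells with rolipram phosphodiesterase inhibitor present; the protocol text gives 20 µM as final concentration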
OX1R antag-2: blocks the human orexin 1 receptor | inhibition, % at 6.6 µM | OX1R-expressing cells, FRET antagonist read-out | 1.8% of 330,000 active; in the data active = inhibition mostly above about 38%, no sharp cut-off; inactive = mostly below about 40%;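 note: 0% = agonist challenge alone and 100% = reference antagonist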
EP2 mod: EP2 receptor (human) modulation; AID 940; P43116; induction, % at 25 µM; 0.83% of 260,000 active; EP2-expressing cells, cAMP HTRF FRET, PGE2 co-stimulation;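 active = compounds whose cAMP rise, as percent of the full-agonist control response, exceeds 60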;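 note: rat C6 glioma line stably carrying human EP2 under a CMV promoter; the protocol text gives 20 µM as final concentration; 100% = response of wells given 1 µM PGE2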
Active calls of the source: *; nt = no result given; ! = not active in a repeat. This is a sample that favours compounds with a hit; in the whole collection about 3.7% have one here.

SMILES	OX1R antag-1	CHO parental Ca	GPR7 antagonist	EP2 antag	OX1R antag-2	EP2 mod
COc1cccc(/C=C2\SC(=S)N(NS(=O)(=O)c3ccccc3)C2=O)c1OC	-14	-13	-17	nt	50*	nt
COc1ccc(OC)c(S(=O)(=O)Nc2ccccc2SC)c1	-14	5	14*	3	5	18
Cc1onc(-c2ccccc2)c1C(=O)O/N=C(\N)c1ccc([N+](=O)[O-])o1	-20	-15	-4	20	14	-16
N#Cc1ccc(NC(=O)CNc2cc(S(=O)(=O)N3CCOCC3)ccc2NCC2CCCO2)cc1 (centres undefined)	-24	39*	-5	10	-2	-23
COc1ccc(NC(=O)c2c(Nc3ccccc3)sc(C(=O)c3ccc(F)cc3)c2N)cc1	14	31*	0	nt	19	-14
COC(=O)c1cnn(-c2ccccc2)c1C(OC)OC	-8	5	-6	17	10	9
Nc1nc(-c2ccccc2)c(-c2ccccc2)c(-c2nc(N)nc(-c3ccccc3)c2-c2ccccc2)n1	nt	nt	nt	48*	nt	13
COc1ccc(-c2noc(CCC(=O)NC3CCCCCC3)n2)cc1	-10	2	-4	nt	14	nt
CSc1nc2c(c(=O)n1C)SC(C)C2 (centres undefined)	-10	-12	-8	6	11	14
C=CCNC(=S)Nc1cccc(C)n1	nt	nt	nt	12	nt	-11
COc1ccccc1CNC(=O)C(=O)NCCC1CCCCN1S(=O)(=O)c1ccc(C)cc1 (centres undefined)	-16	2	nt	nt	34	nt
CC(=O)N(C)c1ccc(N=Nc2c(C)[nH]n(C(N)=S)c2=O)cc1	-1	-1	-3	1	56*	-17
CC1CCN(c2nnc(-c3ccccc3)c3ccccc23)CC1	-34	-11	-7	13	27	65*
CC(C)(C)C(=O)NC1CCN(CC(=O)N2CCCCCC2)CC1	nt	nt	nt	12	nt	-15
Oc1ccc(-c2csc(Nc3ncccn3)n2)c(O)c1	-6	-9	-10	10	8	-15
C/C(=N\NC(=O)c1ccc([N+](=O)[O-])cc1)c1cccc([N+](=O)[O-])c1	-9	-11	-12	1	64*	-3
COc1ccccc1CNC(=O)c1ccc2nc3[nH]c4ccccc4c3nc2c1	2	-18	-12	10	47*	-10
OCCNc1nc(-c2ccccc2)nc2c1oc1ccccc12	-14	-23	-10	6	40*	-5
COc1ccc(C)cc1S(=O)(=O)N1CCNCC1	nt	nt	nt	11	nt	-20
CC(C)CC(c1nnnn1C(C)(C)C)N1CCN(C2CCCC2)CC1 (centres undefined)	-17	-10	18*	10	6	33
Cc1c(CN(C)CCOc2ccccc2)cnn1Cc1ccccc1	nt	nt	nt	7	nt	-45
Cn1c(=O)cc(SCC(=O)NCc2ccco2)c2ccccc21	-12	-4	-4	6	13	17
COc1ccccc1/C=c1\sc2nc(-c3ccco3)nn2c1=O	6	0	-6	7	18	22
CCN(CC)CCNc1nc2c(c(=O)[nH]c(=O)n2C)n1CCCc1ccccc1	-3	9	-18	10	14	-46
COc1ccc2nc(C)cc(SCC(=O)NNC(=O)COc3cccc4ccccc34)c2c1	14	-16	-2	17	71*	-66
SMILES	OX1R antag-1	CHO parental Ca	GPR7 antagonist	EP2 antag	OX1R antag-2	EP2 mod
Cc1cccn2c(=O)c3cc(C(=O)NC4CCCCC4)c(=N)n(CCN4CCOCC4)c3nc12	-14	-2	4	4	63*	-25
CCCCc1nc(NCCO)c(C#N)c2c1CCCC2	-40	50*	-13	3	15	47
Nc1c(C(=O)c2ccccc2)oc2ccc(Br)cc12	24	-32	14	5	59*	16
N#CC1=C(N)Oc2n[nH]c(-c3cccs3)c2C1c1cccs1 (centres undefined)	-4	3	-7	52*	28	-20
CCNC(=O)COC(=O)c1[nH]c(C)c(C(=O)OC)c1C	-16	-8	-4	9	5	0
O=C(Nc1cccc(C(F)(F)F)c1)C1CCCN1S(=O)(=O)c1cccc2cccnc12 (centres undefined)	80*	-20	-19	5	91*	-28
CCOc1ccccc1C(=O)Nc1ccc(NC(=O)c2ccccc2)cc1	-1	-11	-8	nt	16	nt
Cc1cc(C)c(C)c(S(=O)(=O)NC(C(=O)O)C(C)C)c1C (centres undefined)	-9	-8	-6	13	12	5
O=C1CCCN1CCCNC(=S)Nc1cccc2ccccc12	-29	-22	1	6	8	-13
COc1cccc(-c2nnc(NC(=O)c3ccco3)s2)c1	-2	-17	14	nt	53*	nt
COC(=O)/C(=C(/F)Sc1cc(C)c(O)c(C)c1)C(F)(F)F	13	33*	4	99*	18	-20
O=C(NNc1ccc([N+](=O)[O-])cc1)C1C2CCCCC21 (centres undefined)	-2	-5	4	7	8	-3
COc1ccc(C(CNC(=O)c2ccc(NS(=O)(=O)c3ccc(F)cc3)cc2)N2CCOCC2)cc1 (centres undefined)	-21	-9	0	nt	-10	nt
COc1ccc(C(=O)/C=C/Nc2ccc(S(=O)(=O)Nc3cccc(C(C)=O)c3)cc2)cc1	47*	36*	4	6	71*	-15
Cc1ccc([N+](=O)[O-])cc1-c1ccc(/C=N/NC(=O)CN2CCOCC2)o1	-21	-13	-11	8	13	-24
Cc1cc(N/N=C/c2ccc(O)cc2O)nc(-n2nc(C)cc2C)n1	-6	9	-10	4	4	-15
COc1ccc2oc(=O)c(N3C(=O)c4ccccc4C3=O)cc2c1	-20	-3	-8	10	18	-10
O=C(O)C1CSCN1S(=O)(=O)c1cccc2nsnc12 (centres undefined)	-6	1	nt	8	41*	19
CC(=O)Nc1ccc(NC2=CC(=O)c3ccccc3C2=O)cc1	-21	-9	-2	nt	25	nt
COc1ccc2nc(NC(=O)Nc3cccc4ccccc34)sc2c1	-14	5	-8	5	42*	-13
COc1ccc(Oc2nc(C)cc(C)c2S(=O)(=O)c2ccc(C)cc2)cc1	-14	-16	-14	nt	9	49
O=C(NCCCO)C1CCCN(S(=O)(=O)c2ccc(F)cc2)C1 (centres undefined)	nt	nt	nt	12	nt	5
CCOC(=O)CSc1ccc(S(=O)(=O)N2CCC(C)CC2)cc1[N+](=O)[O-]	-20	1	-8	6	11	11
